This excerpt belongs to a sample that is enriched for hits.
KDM4C inh: KDM4C (human) demethylase inhibition; inhibition, % at 12.5 µM; Q9H3R0; GST-KDM4C 2-372, H3K9me3 peptide, LANCE TR-FRET; 0.15% of 96,000 active;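 active means mean replicate inhibition above about 25%, with at least 55% of replicates also reaching it, limit read from the data, passing the limit was not always enough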
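System: N-terminal GST-fused human GASC-1 (KDM4C) fragment, residues 2-372; amount: enzyme final amount 10 nM; incubation: reaction 30 min RT, detection step 1 h RT; medium: HEPES buffer, pH 7.5, plus ascorbate; technique: LANCE TR-FRET, Eu antibody, ULight-streptavidin, EDTA, ex 340 nm, em 618/671 nm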
IDH1 R132H inh: IDH1 R132H (human) inhibition. IDH1 R132H reductase, diaphorase/resazurin fluorescence, 60 min. O75874. 0.18% of 70,000 active. inhibition, % at 10 µM; in the data active means inhibition above about 34%;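 further: 0% = DMSO and 100% = no enzyme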
Target sequence (O75874 whole entry R132H): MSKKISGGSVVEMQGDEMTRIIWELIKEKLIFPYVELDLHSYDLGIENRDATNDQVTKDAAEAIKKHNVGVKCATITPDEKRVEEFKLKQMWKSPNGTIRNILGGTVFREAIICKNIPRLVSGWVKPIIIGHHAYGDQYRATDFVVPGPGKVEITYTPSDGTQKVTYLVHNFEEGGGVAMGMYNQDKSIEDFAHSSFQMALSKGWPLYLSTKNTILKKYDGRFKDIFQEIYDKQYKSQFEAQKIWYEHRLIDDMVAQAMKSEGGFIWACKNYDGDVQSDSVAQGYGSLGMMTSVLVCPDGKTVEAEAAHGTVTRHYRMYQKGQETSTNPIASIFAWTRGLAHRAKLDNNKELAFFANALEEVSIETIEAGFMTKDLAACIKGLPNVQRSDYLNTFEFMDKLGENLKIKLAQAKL
T cruzi growth-1: inhibitors of T. cruzi proliferation; T. cruzi beta-gal in NIH3T3, GalScreen luminescence, 90 h; AID 624255; inhibition, % at 8.34 µM; 5.9% of 77,000 active;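 active means mean inhibition above about 93%, with at least 55% of replicates each passing it, limit read from the data, passing the limit was not always enough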
T cruzi growth-2: Trypanosoma cruzi proliferation inhibition; inhibition, % at 8.35 µM; shares compounds with T cruzi growth-1; 72% of 5,600 active; T. cruzi beta-gal in NIH3T3, GalScreen luminescence, 90 h;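 active means mean replicate inhibition above about 95% and at least 55% of replicates individually reaching it, limit read from the data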
T cruzi growth-3: inhibitors of T. cruzi proliferation | 21% of 5,600 active | inhibition, % at 2.09 µM | shares compounds with T cruzi growth-1 | AID 651740 | T. cruzi beta-gal in NIH3T3, GalScreen luminescence, 90 h;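 active means mean inhibition above about 95%, with at least 55% of replicates also reaching it, limit read from the data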;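 further: plate controls were neutral control median for no effect and positive control median for full effect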
3T3 cytotox: NIH/3T3 (mouse) viability loss; shares compounds with T cruzi growth-1; NIH/3T3 viability, CellTiter-Glo ATP luminescence, 90 h; cytotoxicity (signal decrease), % at 8.35 µM; 14% of 5,600 active;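 active means mean signal decrease across replicates above about 35% based on untreated-well scatter, with enough replicates individually passing, limit read from the data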;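 further: 0% = median of neutral control wells and 100% = median of positive control wells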
NIH3T3 tox 2: cytotoxicity in mouse NIH/3T3 fibroblasts. shares compounds with T cruzi growth-1. NIH/3T3 viability, CellTiter-Glo ATP luminescence, 90 h. inhibition, % at 24.9 µM. 56% of 5,600 active. AID 651744;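 active means mean loss of cell viability signal at or above a set limit, and enough replicates individually reaching it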;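 further: 0% = median of neutral control wells and 100% = median of positive control wells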
An asterisk follows results filed as active; ? = inconclusive; · = no result shown.

SMILES | KDM4C inh | IDH1 R132H inh | T cruzi growth-1 | T cruzi growth-2 | T cruzi growth-3 | 3T3 cytotox | NIH3T3 tox 2
N#C[C@@H]1[C@@H](c2ccccc2)[C@@H](CO)N1S(=O)(=O)c1ccc(-c2ccccc2)cc1 | -4 | · | 103* | 100* | 26 | 17 | 20
O=C(C1CC1)N1C[C@@H]2[C@H](c3ccccc31)[C@H](CO)N2Cc1ccccc1Cl | -1 | · | 34 | · | · | · | ·
OC[C@H]1Nc2ccc(-c3cccc(F)c3)cc2[C@H]2[C@@H]1CCN2Cc1ccncc1 | 5 | · | 106* | 104* | 74 | 21 | 92*
CC1(C)CC(=O)c2cc(C(=O)NCCCN3CCOCC3)c(=O)n(-c3ccccc3)c2C1 | · | 1 | · | · | · | · | ·
CC(C)(O)C#Cc1ccc([C@@H]2[C@H](CO)N3CCCCN(C(=O)c4ccc(F)cc4)C[C@@H]23)cc1 | 1 | · | 19 | · | · | · | ·
O=C(O)CCCCCCC(=O)N/N=C/c1ccc(Br)o1 | · | 0 | · | · | · | · | ·
CCC(=O)N(C)C[C@@H]1Oc2cc(C#CC3CCCCC3)ccc2S(=O)(=O)N([C@@H](C)CO)C[C@@H]1C | -1 | · | ? | 100* | 86 | 24 | 106*
COc1ccc(CN(C)C[C@H]2OCCCC[C@H](C)Oc3ccc(NC(=O)C4CCCCC4)cc3C(=O)N([C@H](C)CO)C[C@@H]2C)cc1 | -1 | 0 | 74 | · | · | · | ·
C[C@@H]1CCCCO[C@H](CN(C)S(=O)(=O)c2ccccc2)[C@H](C)CN([C@@H](C)CO)C(=O)c2cc(NS(=O)(=O)c3ccc(F)cc3)ccc2O1 | 11 | 0 | 20 | · | · | · | ·
C[C@H](CO)N1C[C@H](C)[C@H](CN(C)CC2CC2)Oc2cc(-c3ccccc3)ccc2S1(=O)=O | -2 | -1 | 37 | · | · | · | ·
Cc1cccc(S(=O)(=O)N2C[C@@H](O)COC[C@@H]3O[C@H](CC(=O)Nc4ccc(-c5ccccc5)cc4)CC[C@H]32)c1 | 0 | · | 119* | 107* | 74 | ? | 41*
CCn1c(SCC(=O)Nc2cc(C)c(C)cc2Br)nnc1-c1ccccc1F | · | 0 | · | · | · | · | ·
C[C@H]1CCCCO[C@H](CN(C)S(=O)(=O)c2ccc(F)cc2)[C@@H](C)CN([C@@H](C)CO)C(=O)c2cc(NS(=O)(=O)c3ccc(F)cc3)ccc2O1 | 1 | -1 | 99* | 110* | 68 | 3 | -3
COc1cc(C(=O)NC2(C(F)(F)F)C(=O)N(Cc3ccco3)C3=C2C(=O)CC(C)(C)C3)cc(OC)c1OC (stereo not given) | · | 0 | · | · | · | · | ·
CCc1csc(N2[C@H](C#N)[C@H](c3ccc(-c4cccc(F)c4)cc3)[C@H]2CO)n1 | -3 | · | 89 | · | · | · | ·
Cc1ccc(S(=O)(=O)N(C)C[C@H]2Oc3c(NC(=O)c4cc(C)nn4C)cccc3C(=O)N([C@@H](C)CO)C[C@@H]2C)cc1 | -1 | · | 23 | · | · | · | ·
CN(C)C(=O)c1ccc(-c2ccc([C@H]3[C@@H](CO)N4CCCCN(C(=O)C5CCC5)C[C@H]34)cc2)cc1 | · | · | 113* | 97* | ? | -11 | 12
C[C@@H]1CN([C@H](C)CO)C(=O)CCCn2nncc2CO[C@H]1CN(C)Cc1ccc(C(=O)Nc2ccccc2N)cc1 | -1 | · | 109* | 101* | 93 | 13 | 31*
C[C@@H]1CN([C@@H](C)CO)S(=O)(=O)c2ccc(C#Cc3ccccn3)cc2O[C@H]1CN(C)C | 2 | 0 | · | · | · | · | ·
C[C@@H]1CN([C@H](C)CO)C(=O)c2cccc(NC(=O)c3ccncc3)c2O[C@H]1CN(C)Cc1ccc(C(=O)Nc2ccccc2N)cc1 | 17 | · | 100* | 107* | 91 | 3 | 25
Cc1ccc(S(=O)(=O)Nc2ccc3c(c2)C(=O)N([C@@H](C)CO)C[C@H](C)[C@H](CN(C)C(=O)Nc2cccc4ccccc24)OCCCC[C@H](C)O3)cc1 | 1 | · | 105* | 106* | 84 | -29 | 2
COc1ccc(NC(=O)c2ccco2)cc1NC(=S)NC(=O)c1cc2ccccc2o1 | · | 1 | · | · | · | · | ·
Cc1ccc(S(=O)(=O)Nc2ccc3c(c2)C(=O)N([C@@H](C)CO)C[C@H](C)[C@@H](CN(C)C(=O)Nc2ccc(F)cc2)OCCCC[C@@H](C)O3)cc1 | 0 | 1 | 98* | 107* | 84 | -10 | 23
C[C@@H]1CN([C@@H](C)CO)C(=O)Cc2cc(NC(=O)Cc3ccccc3)ccc2O[C@H]1CN(C)Cc1ccc2c(c1)OCO2 | 0 | 1 | 79 | · | · | · | ·

Screens from PubChem BioAssay.
